Measured values: ChEMBL document CHEMBL5058577, “EUbOPEN Chemogenomics Library 2 (Multiplex)” (2022)

Tested on: HEK-293T
Experiment: Multiplex assay against HEK293T
Assay type: toxicity, cell-based
Conditions: human
Procedure, shortened: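 With compound added, live cells were imaged on a CQ1 microscope at 37°C and 5% CO2; staining with Hoechst33342, BioTracker Green Microtubule Cytoskeleton Dye, MitoTracker Red and Annexin V Alexa Fluor 680 had been done at seeding. The CellPathfinder machine-learning gating scheme split cells into Hoechst high-intensity objects or normal cells, normal cells into healthy, pyknosed or fragmented nuclei, and pyknosed cells into mitotic or apoptotic. The tubulin, mitochondrial-mass and membrane-permeability phenotypes are per cents of healthy-nucleus cells.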

[1] = 12 h, 1 µM, compound concentration 1 uM, replicate 1
[2] = 12 h, 1 µM, compound concentration 1 uM, replicate 2
[3] = 12 h, 10 µM, compound concentration 10 uM, replicate 1
[4] = 12 h, 10 µM, compound concentration 10 uM, replicate 2
[5] = 24 h, 1 µM, compound concentration 1 uM, replicate 1
[6] = 24 h, 1 µM, compound concentration 1 uM, replicate 2
[7] = 24 h, 10 µM, compound concentration 10 uM, replicate 1
[8] = 24 h, 10 µM, compound concentration 10 uM, replicate 2
[9] = 48 h, 1 µM, compound concentration 1 uM, replicate 1
[10] = 48 h, 1 µM, compound concentration 1 uM, replicate 2
[11] = 48 h, 10 µM, compound concentration 10 uM, replicate 1
[12] = 48 h, 10 µM, compound concentration 10 uM, replicate 2

COc1cc(NC(=O)CCN2CCC(OC(=O)Nc3ccccc3-c3ccccc3)CC2)c(Cl)cc1CNC[C@H](O)c1ccc(O)c2[nH]c(=O)ccc12 [BATEFENTEROL]
Population Apoptotic (%) [1]: 42%
Population Fragmented Nuclei (%) [1]: 4%
Population Healthy Nuclei (%) [1]: 81%
Population Hoechst High Intensity Objects (%) [1]: 7%
Population Membrane Permeable-Phenotype (%) [1]: 0%
Population Mitochondria Different-Phenotype (%) [1]: 65%
Population Mitotic Cells (%) [1]: 57%
Population Normal (%) [1]: 92%
Population Pyknosed Nuclei (%) [1]: 14%
Population Tubulin-Different-Phenotype (%) [1]: 44%
Total Cell Count [1]: 420
Population Apoptotic (%) [2]: 47%
Population Fragmented Nuclei (%) [2]: 3%
Population Healthy Nuclei (%) [2]: 78%
Population Hoechst High Intensity Objects (%) [2]: 8%
Population Mitochondria Different-Phenotype (%) [2]: 84%
Population Mitotic Cells (%) [2]: 52%
Population Normal (%) [2]: 91%
Population Pyknosed Nuclei (%) [2]: 17%
Population Tubulin-Different-Phenotype (%) [2]: 41%
Total Cell Count [2]: 285
Population Apoptotic (%) [3]: 100%
Population Fragmented Nuclei (%) [3]: 90%
Population Healthy Nuclei (%) [3]: 0%
Population Hoechst High Intensity Objects (%) [3]: 31%
Population Membrane Permeable-Phenotype (%) [3]: 0%
Population Mitochondria Different-Phenotype (%) [3]: 0%
Population Mitotic Cells (%) [3]: 0%
Population Normal (%) [3]: 68%
Population Pyknosed Nuclei (%) [3]: 9%
Population Tubulin-Different-Phenotype (%) [3]: 0%
Total Cell Count [3]: 16
Population Apoptotic (%) [4]: 52%
Population Fragmented Nuclei (%) [4]: 5%
Population Healthy Nuclei (%) [4]: 72%
Population Hoechst High Intensity Objects (%) [4]: 11%
Population Membrane Permeable-Phenotype (%) [4]: 1%
Population Mitochondria Different-Phenotype (%) [4]: 87%
Population Mitotic Cells (%) [4]: 47%
Population Normal (%) [4]: 88%
Population Pyknosed Nuclei (%) [4]: 22%
Population Tubulin-Different-Phenotype (%) [4]: 67%
Total Cell Count [4]: 303
Population Apoptotic (%) [5]: 44%
Population Fragmented Nuclei (%) [5]: 9%
Population Healthy Nuclei (%) [5]: 77%
Population Hoechst High Intensity Objects (%) [5]: 5%
Population Membrane Permeable-Phenotype (%) [5]: 0%
Population Mitochondria Different-Phenotype (%) [5]: 59%
Population Mitotic Cells (%) [5]: 55%
Population Normal (%) [5]: 94%
Population Pyknosed Nuclei (%) [5]: 12%
Population Tubulin-Different-Phenotype (%) [5]: 35%
Total Cell Count [5]: 527
Population Apoptotic (%) [6]: 41%
Population Fragmented Nuclei (%) [6]: 7%
Population Healthy Nuclei (%) [6]: 82%
Population Hoechst High Intensity Objects (%) [6]: 8%
Population Mitochondria Different-Phenotype (%) [6]: 65%
Population Mitotic Cells (%) [6]: 58%
Population Normal (%) [6]: 91%
Population Pyknosed Nuclei (%) [6]: 9%
Population Tubulin-Different-Phenotype (%) [6]: 27%
Total Cell Count [6]: 403
Population Apoptotic (%) [7]: 0%
Population Fragmented Nuclei (%) [7]: 87%
Population Healthy Nuclei (%) [7]: 12%
Population Hoechst High Intensity Objects (%) [7]: 33%
Population Membrane Permeable-Phenotype (%) [7]: 0%
Population Mitochondria Different-Phenotype (%) [7]: 100%
Population Mitotic Cells (%) [7]: 0%
Population Normal (%) [7]: 66%
Population Pyknosed Nuclei (%) [7]: 0%
Population Tubulin-Different-Phenotype (%) [7]: 100%
Total Cell Count [7]: 12
Population Apoptotic (%) [8]: 56%
Population Fragmented Nuclei (%) [8]: 6%
Population Healthy Nuclei (%) [8]: 73%
Population Hoechst High Intensity Objects (%) [8]: 7%
Population Mitochondria Different-Phenotype (%) [8]: 89%
Population Mitotic Cells (%) [8]: 43%
Population Normal (%) [8]: 93%
Population Pyknosed Nuclei (%) [8]: 19%
Population Tubulin-Different-Phenotype (%) [8]: 78%
Total Cell Count [8]: 357
Population Apoptotic (%) [9]: 35%
Population Fragmented Nuclei (%) [9]: 15%
Population Healthy Nuclei (%) [9]: 75%
Population Hoechst High Intensity Objects (%) [9]: 3%
Population Membrane Permeable-Phenotype (%) [9]: 0%
Population Mitochondria Different-Phenotype (%) [9]: 36%
Population Mitotic Cells (%) [9]: 65%
Population Normal (%) [9]: 96%
Population Pyknosed Nuclei (%) [9]: 8%
Population Tubulin-Different-Phenotype (%) [9]: 17%
Total Cell Count [9]: 744
Population Apoptotic (%) [10]: 51%
Population Fragmented Nuclei (%) [10]: 13%
Population Healthy Nuclei (%) [10]: 79%
Population Mitochondria Different-Phenotype (%) [10]: 42%
Population Mitotic Cells (%) [10]: 48%
Population Pyknosed Nuclei (%) [10]: 6%
Total Cell Count [10]: 547
Population Apoptotic (%) [11]: 100%
Population Fragmented Nuclei (%) [11]: 58%
Population Healthy Nuclei (%) [11]: 25%
Population Hoechst High Intensity Objects (%) [11]: 7%
Population Membrane Permeable-Phenotype (%) [11]: 0%
Population Mitochondria Different-Phenotype (%) [11]: 66%
Population Mitotic Cells (%) [11]: 0%
Population Normal (%) [11]: 92%
Population Pyknosed Nuclei (%) [11]: 16%
Population Tubulin-Different-Phenotype (%) [11]: 66%
Total Cell Count [11]: 13
Population Apoptotic (%) [12]: 57%
Population Fragmented Nuclei (%) [12]: 11%
Population Healthy Nuclei (%) [12]: 76%
Population Mitochondria Different-Phenotype (%) [12]: 76%
Population Mitotic Cells (%) [12]: 42%
Population Pyknosed Nuclei (%) [12]: 11%
Population Tubulin-Different-Phenotype (%) [12]: 74%
Total Cell Count [12]: 427

N#Cc1c(N)nc(SCc2csc(-c3ccc(Cl)cc3)n2)c(C#N)c1-c1ccc(OCCO)cc1 [CAPADENOSON]
Population Apoptotic (%) [1]: 36%
Population Fragmented Nuclei (%) [1]: 6%
Population Healthy Nuclei (%) [1]: 79%
Population Hoechst High Intensity Objects (%) [1]: 8%
Population Membrane Permeable-Phenotype (%) [1]: 0%
Population Mitochondria Different-Phenotype (%) [1]: 59%
Population Mitotic Cells (%) [1]: 63%
Population Normal (%) [1]: 91%
Population Pyknosed Nuclei (%) [1]: 13%
Population Tubulin-Different-Phenotype (%) [1]: 44%
Total Cell Count [1]: 373
Population Apoptotic (%) [2]: 54%
Population Healthy Nuclei (%) [2]: 80%
Population Hoechst High Intensity Objects (%) [2]: 4%
Population Mitochondria Different-Phenotype (%) [2]: 60%
Population Mitotic Cells (%) [2]: 45%
Population Normal (%) [2]: 95%
Population Pyknosed Nuclei (%) [2]: 12%
Population Tubulin-Different-Phenotype (%) [2]: 34%
Total Cell Count [2]: 375
Population Apoptotic (%) [3]: 57%
Population Fragmented Nuclei (%) [3]: 7%
Population Healthy Nuclei (%) [3]: 75%
Population Hoechst High Intensity Objects (%) [3]: 12%
Population Membrane Permeable-Phenotype (%) [3]: 0%
Population Mitochondria Different-Phenotype (%) [3]: 82%
Population Mitotic Cells (%) [3]: 42%
Population Normal (%) [3]: 87%
Population Pyknosed Nuclei (%) [3]: 17%
Population Tubulin-Different-Phenotype (%) [3]: 62%
Total Cell Count [3]: 307
Population Apoptotic (%) [4]: 70%
Population Fragmented Nuclei (%) [4]: 6%
Population Healthy Nuclei (%) [4]: 73%
Population Hoechst High Intensity Objects (%) [4]: 14%
Population Membrane Permeable-Phenotype (%) [4]: 1%
Population Mitochondria Different-Phenotype (%) [4]: 85%
Population Mitotic Cells (%) [4]: 29%
Population Normal (%) [4]: 85%
Population Pyknosed Nuclei (%) [4]: 20%
Population Tubulin-Different-Phenotype (%) [4]: 63%
Total Cell Count [4]: 388
Population Apoptotic (%) [5]: 36%
Population Fragmented Nuclei (%) [5]: 5%
Population Healthy Nuclei (%) [5]: 76%
Population Hoechst High Intensity Objects (%) [5]: 6%
Population Membrane Permeable-Phenotype (%) [5]: 2%
Population Mitochondria Different-Phenotype (%) [5]: 38%
Population Mitotic Cells (%) [5]: 63%
Population Normal (%) [5]: 93%
Population Pyknosed Nuclei (%) [5]: 17%
Population Tubulin-Different-Phenotype (%) [5]: 34%
Total Cell Count [5]: 450
Population Apoptotic (%) [6]: 37%
Population Fragmented Nuclei (%) [6]: 7%
Population Healthy Nuclei (%) [6]: 79%
Population Hoechst High Intensity Objects (%) [6]: 4%
Population Membrane Permeable-Phenotype (%) [6]: 0%
Population Mitochondria Different-Phenotype (%) [6]: 44%
Population Mitotic Cells (%) [6]: 62%
Population Normal (%) [6]: 95%
Population Pyknosed Nuclei (%) [6]: 12%
Population Tubulin-Different-Phenotype (%) [6]: 23%
Total Cell Count [6]: 456
Population Apoptotic (%) [7]: 65%
Population Fragmented Nuclei (%) [7]: 8%
Population Healthy Nuclei (%) [7]: 68%
Population Hoechst High Intensity Objects (%) [7]: 14%
Population Membrane Permeable-Phenotype (%) [7]: 0%
Population Mitochondria Different-Phenotype (%) [7]: 94%
Population Mitotic Cells (%) [7]: 34%
Population Normal (%) [7]: 85%
Population Pyknosed Nuclei (%) [7]: 22%
Population Tubulin-Different-Phenotype (%) [7]: 62%
Total Cell Count [7]: 319
Population Apoptotic (%) [8]: 73%
Population Fragmented Nuclei (%) [8]: 4%
Population Hoechst High Intensity Objects (%) [8]: 13%
Population Mitochondria Different-Phenotype (%) [8]: 89%
Population Mitotic Cells (%) [8]: 26%
Population Normal (%) [8]: 86%
Population Pyknosed Nuclei (%) [8]: 26%
Population Tubulin-Different-Phenotype (%) [8]: 61%
Total Cell Count [8]: 391
Population Apoptotic (%) [9]: 31%
Population Fragmented Nuclei (%) [9]: 10%
Population Healthy Nuclei (%) [9]: 79%
Population Hoechst High Intensity Objects (%) [9]: 4%
Population Membrane Permeable-Phenotype (%) [9]: 1%
Population Mitochondria Different-Phenotype (%) [9]: 32%
Population Mitotic Cells (%) [9]: 68%
Population Normal (%) [9]: 95%
Population Pyknosed Nuclei (%) [9]: 10%
Population Tubulin-Different-Phenotype (%) [9]: 23%
Total Cell Count [9]: 621
Population Apoptotic (%) [10]: 32%
Population Fragmented Nuclei (%) [10]: 11%
Population Healthy Nuclei (%) [10]: 80%
Population Hoechst High Intensity Objects (%) [10]: 3%
Population Membrane Permeable-Phenotype (%) [10]: 2%
Population Mitochondria Different-Phenotype (%) [10]: 23%
Population Mitotic Cells (%) [10]: 67%
Population Normal (%) [10]: 96%
Population Pyknosed Nuclei (%) [10]: 8%
Population Tubulin-Different-Phenotype (%) [10]: 18%
Total Cell Count [10]: 787
Population Apoptotic (%) [11]: 66%
Population Fragmented Nuclei (%) [11]: 11%
Population Healthy Nuclei (%) [11]: 68%
Population Hoechst High Intensity Objects (%) [11]: 12%
Population Membrane Permeable-Phenotype (%) [11]: 0%
Population Mitochondria Different-Phenotype (%) [11]: 89%
Population Mitotic Cells (%) [11]: 33%
Population Normal (%) [11]: 87%
Population Pyknosed Nuclei (%) [11]: 20%
Population Tubulin-Different-Phenotype (%) [11]: 67%
Total Cell Count [11]: 406
Population Apoptotic (%) [12]: 63%
Population Fragmented Nuclei (%) [12]: 12%
Population Healthy Nuclei (%) [12]: 73%
Population Hoechst High Intensity Objects (%) [12]: 10%
Population Mitochondria Different-Phenotype (%) [12]: 88%
Population Mitotic Cells (%) [12]: 36%
Population Normal (%) [12]: 89%
Population Pyknosed Nuclei (%) [12]: 14%
Population Tubulin-Different-Phenotype (%) [12]: 64%
Total Cell Count [12]: 423
